OX1R antag-1: OX1R (HCRTR1) antagonists, primary screen, fluorescence, CHO/OX1R cells, Fluo-8 calcium, orexin A | Fluo-8 calcium fluorescence | inhibition, % at 5 µM | actives 0.43% (n = 330,000);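 active means inhibition above its plate's threshold, mean inhibition of all tested compounds on the plate plus 3 SD, cut at about 37% in these data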
Target sequence (O43613 whole entry, looked up): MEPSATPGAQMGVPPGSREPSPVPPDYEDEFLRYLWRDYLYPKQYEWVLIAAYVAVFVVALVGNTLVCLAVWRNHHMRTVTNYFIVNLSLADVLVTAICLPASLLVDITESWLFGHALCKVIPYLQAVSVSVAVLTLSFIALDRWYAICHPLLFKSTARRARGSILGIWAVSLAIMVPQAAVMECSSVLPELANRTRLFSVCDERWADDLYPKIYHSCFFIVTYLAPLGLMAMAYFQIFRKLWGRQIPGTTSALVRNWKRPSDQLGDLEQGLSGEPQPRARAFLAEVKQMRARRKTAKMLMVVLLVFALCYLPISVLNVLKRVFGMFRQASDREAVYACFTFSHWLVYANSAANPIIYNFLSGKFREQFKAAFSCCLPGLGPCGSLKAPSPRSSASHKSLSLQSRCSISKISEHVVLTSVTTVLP
OX1R antag-2: antagonists of human orexin 1 receptor (OX1R); AID 485270, 2010; inhibition, % at 6.6 µM; actives 1.8% (n = 330,000); OX1R-expressing cells, FRET antagonist read-out; in the data active means inhibition mostly above about 38%, no sharp cut-off; inactive means mostly below about 40%
V1aR counter: agonists of human V1a receptor, primary screen, counter-screen for OXTR agonist project, fluorescence, CHO-V1R cells. Vasopressin V1a receptor (Homo sapiens), P37288. Fluo-8 calcium fluorescence, agonist mode; 0% DMSO, 100% 3 nM vasopressin. activation, % at 3 µM. actives 0.25% (n = 320,000). AID 2797, 2010;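 active means activation above the mean activation of all tested compounds plus 3 SD, per screening run, cut at about 20% in these data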;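 further: signal is peak over basal fluorescence ratio across a 100 second FLIPR read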
OXTR potentiator: human OXTR potentiators, primary screen, fluorescence, CHO-OTR cells, Fluo-8 calcium. Oxytocin receptor (Homo sapiens), P30559. activation, % at 3 µM. Fluo-8 calcium fluorescence, potentiator mode; 0% = oxytocin EC15, 100% = EC100. actives 0.061% (n = 320,000);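 active means activation above that plate's cutoff, the mean activation of tested compounds plus 3 SD, cut at about 6.6% in these data, passing the limit was not always enough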
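System: human OTR in CHO cells; Also added: sub-maximal oxytocin, roughly EC15; Timing: compound 6 min at room temperature before oxytocin, 100 s read; Technique: Fluo-8 intracellular calcium fluorescence, ex 470-495, em 515-575 nm; Controls: oxytocin EC15 low and EC100 high; Replication: singlicate.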
OXTR agonist: human OXTR agonists, primary screen, fluorescence, CHO-OTR cells, Fluo-8 calcium | Fluo-8 calcium fluorescence; normalized: DMSO 0%, oxytocin 100% | Oxytocin receptor (Homo sapiens), P30559 | activation, % at 3 µM | AID 2435, 2010 | actives 0.32% (n = 320,000);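 active means activation above the mean of all tested compounds plus 3 SD, cutoff set per screening run, cut at about 20% in these data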;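 further: peak over basal fluorescence ratio from a 100 s FLIPR kinetic read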
CHO parental Ca: ATP-evoked calcium signal inhibitors, parental CHO, primary screen, counter-screen for OX1R antagonist project, cell-based, fluorescence, Fluo-8 calcium dye | parental CHO-K1, ATP-induced calcium, Fluo-8 fluorescence | inhibition, % at 5.6 µM | actives 0.63% (n = 330,000) | AID 463079, 2010;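 active means inhibition above that plate's mean sample inhibition plus 3 SD, cut at about 26% in these data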
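Assay system – parental CHO cells · Reagent – ATP stimulus · Detection – intracellular calcium via Fluo-8 no-wash fluorescent dye · Evaluation – percent inhibition of ATP-evoked calcium rise, normalized to controls · Controls – ATP wells versus no-ATP DMSO wells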
A number is an active result; . = inactive. This is a sample that favours compounds with a hit; in the whole collection about 2.6% have one here.

SMILES	OX1R antag-1	OX1R antag-2	V1aR counter	OXTR potentiator	OXTR agonist	CHO parental Ca
COc1ccc(Cl)cc1C(=O)NNC(=O)CNC(=O)c1ccc(C)s1	.	.	.	.	.	.
CCOC(=O)c1c(NC(=O)C(NCCN(C)C)c2ccccc2)sc2c1CCCC2 (centres undefined)	.	.	.	.	.	.
COc1cc(/C=N/NC(=O)Cc2nnc(N)s2)cc(OC)c1OC	.	.	.	.	.	.
COc1ccc(N2CCN(C(=O)CCS(=O)(=O)c3ccc(OC)cc3)CC2)cc1	.	.	.	.	.	.
O=C(N/N=C/c1cccc([N+](=O)[O-])c1)c1cc[n+](CCO)cc1	.	69.0	.	.	.	.
O=C1c2cccc3cccc(c23)C(=O)N1c1ccc(O)cc1	.	.	.	.	.	.
NC1=C(c2ccccc2)C(=O)NC1=O	.	40	.	.	.	.
Cc1ccc(N=Nc2ccc(O)c3ncccc23)cc1	.	.	.	.	.	59
CC(C)(C)c1ccc(C(=O)NC(=S)NNC(=O)c2cccs2)cc1	.	.	93.0	.	100.7	.
Cc1ccc2oc3c(SCc4nc5ccccc5[nH]4)nc(C)nc3c2c1	.	58	.	.	.	.
O=C1NC(c2ccccc2)C(C(=O)c2cccs2)C(O)(C(F)(F)F)N1 (centres undefined)	.	.	.	.	.	.
Cc1cccc(-c2nc(CSCC(=O)N3CCN(c4ccccn4)CC3)c(C)o2)c1	.	44.7	.	.	.	.
Cn1c(SCC(=O)Nc2ncc(C(F)(F)F)cc2Cl)nnc1-c1ccc(Cl)cc1	.	.	.	.	.	.
COc1ccc(C(O)P(=O)(OCCC(C)C)c2ccc(N(C)C)cc2)cc1 (centres undefined)	.	.	.	.	.	.
O=C1/C(=C/c2cccnc2)SC(=S)N1N1CCOCC1	.	.	.	.	.	.
COc1ccc(-c2cc(C(=O)OCC(=O)N3CCOCC3)c3ccccc3n2)cc1	.	55	.	.	.	.
Brc1ccccc1OCCCCn1cnc2ccccc21	.	35	.	.	.	66
CCC(=O)C(C#N)(c1ccc(OC)c(OC)c1)C(C)C (centres undefined)	.	.	.	.	.	.
Cc1ccc(Oc2nnc(-c3cccs3)c3ccccc23)cc1C	.	.	.	.	.	40
CCCN(C(=O)CSCc1c(C)noc1C)c1c(N)n(Cc2ccccc2)c(=O)[nH]c1=O	.	.	.	.	.	.
CCOc1ccc(N(C)S(=O)(=O)c2cc(-c3cc(C)no3)ccc2CC)cc1	43	.	.	.	.	64
CCn1c(SC)nnc1C1CCN(CC(=O)Nc2ccccc2N2CCOCC2)CC1	.	.	.	.	.	.
COc1ccccc1NC(=O)CSc1nc2ncccc2[nH]1	.	.	.	.	.	.
CC1=NN(c2ccccc2)C(=O)/C1=C\C=C1/N(C)c2ccccc2C1(C)C	42	.	43	.	34	28
O=c1oc2c3c4c(cc2c(C(F)(F)F)c1CCN1CCOCC1)CCCN4CCC3	.	.	33	.	34	.
Cc1nc(/N=C(\N)NC(=O)c2ccccc2)nc2ccccc12	.	72	.	.	.	.

Screening results as filed in PubChem BioAssay.
